Assay results reported in article PMC4592802 (Journal of immunology (Baltimore, Md. : 1950), 2015).

Columns and labels:
CD4 on 3.L2 T cells = assay: Adhesion frequency assay for direct CD4 binding; design: species or system mouse; conditions: MCC:I-E^k at >4,000 molecules/μm^2; contact 5s; n≥3 cell pairs, 50 contacts each
How it was run: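 3.L2 T cells, negatively selected from 6–8-week mouse spleens, were brought by micropipette into repeated 5-s contacts with human RBCs. The RBCs were biotinylated, streptavidin-linked and coated with noncognate MCC:I-E^k at >4,000 molecules/μm². Site densities came from PE-antibody flow cytometry against standard beads. Adhesion was scored from RBC membrane deflection on retraction, with frequency taken from 50 contacts per cell pair.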

[1] = tested on: 3.L2 TCR on CD8^+ 3.L2 T cells; assay: BFP force-clamp bond lifetime assay, CD8+ 3.L2 T cells; assay type: binding, mouse; conditions: for Bond lifetime versus force / Bond type under force: force-clamp, 5-40 pN, CD8+ 3.L2 T cells; for Bond type under force: >300 lifetime events per ligand; for Force at maximum ratio of bond lifetime of Hb to that of the peptide: ratio bond lifetime Hb/peptide vs force (Fig. 6B)
How it was run: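 Biomembrane force probe force-clamp used beads carrying streptavidin-maleimide and subsaturating biotinylated pMHC-II. Each bond was loaded to a preset force and held constant until it dissociated. pMHC density was adjusted to keep adhesion frequency <20%, for […] single bonds. >300 lifetimes per ligand were taken over 5-40pN, in 5-7 bins. The Hb/peptide lifetime ratio was calculated from the force versus lifetime data.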

3.L2 TCR T-cell response = conditions: relative activity of well-characterized ligands; ref [6], [36]; cited from earlier work
3.L2 TCR = conditions: 3D SPR; ref [6]; cited from earlier work
[2] = tested on: 3.L2 TCR on CD4^+ 3.L2 T cells; assay: Micropipette adhesion frequency assay, CD4+ 3.L2 T cells; assay type: binding, mouse; conditions: T cells treated with anti-CD4 GK1.5, 20 μg/ml
How it was run: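 T cells were incubated 30min at 4°C with 20μg/ml anti-CD4 GK1.5, then tested with the same antibody present. Micropipette contacts were made with pMHC-coated RBCs, and adhesion frequency counted from 50 contacts per cell pair over a range of contact times. A least-squares fit to the probabilistic kinetic equation, using measured TCR and pMHC densities, gave AcKa and koff. On-rate = AcKa × koff.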

3.L2 TCR on T cells = assay: Thermal fluctuation assay; assay type: binding, mouse; conditions: T cells treated with anti-CD4 GK1.5; zero force
How it was run: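 Cells were pretreated 30min at 4°C with 20μg/ml anti-CD4 GK1.5, and the antibody was kept in the chamber during measurement. A biomembrane force probe bead bearing subsaturating biotinylated pMHC-II contacted the T cell. Bond lifetime ran from reduction to resumption of bead thermal fluctuations. koff was taken from the negative slope of ln(events with lifetime > t_b) versus t_b.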

[3] = molecular target: CD4 (mouse (endogenous in 3.L2 transgenic mouse T cells)) (UniProt P06332); assay: micropipette adhesion frequency assay
Chain of UniProt P06332 (P06332 27-457): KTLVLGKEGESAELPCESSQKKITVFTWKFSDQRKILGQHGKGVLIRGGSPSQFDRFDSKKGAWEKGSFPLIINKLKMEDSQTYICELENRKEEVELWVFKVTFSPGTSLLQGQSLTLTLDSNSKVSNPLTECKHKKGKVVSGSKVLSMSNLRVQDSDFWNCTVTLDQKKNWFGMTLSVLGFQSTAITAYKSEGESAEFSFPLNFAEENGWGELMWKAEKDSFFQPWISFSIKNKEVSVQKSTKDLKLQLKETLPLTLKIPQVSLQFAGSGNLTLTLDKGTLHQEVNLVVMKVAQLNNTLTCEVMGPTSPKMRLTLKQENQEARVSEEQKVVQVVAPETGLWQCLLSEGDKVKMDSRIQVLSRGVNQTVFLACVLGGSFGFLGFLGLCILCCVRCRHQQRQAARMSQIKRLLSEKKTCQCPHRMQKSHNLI

## ANERADLIAYLKQATK [MCC]
CD4 on 3.L2 T cells
  Adhesion frequency Pa, noncognate pMHC-II, very high site density: < 5%

## GKKVITAFAEGLK [A72]
[1]
  Bond lifetime versus force: decreases monotonically with increasing force
  Bond type under force: slip-only bonds
  Force at maximum ratio of bond lifetime of Hb to that of the peptide: 10-15 pN
3.L2 TCR T-cell response
  Classification of Ligand: Weak antagonist
3.L2 TCR
  Detectability by SPR (earlier work): not previously detectable using SPR

## GKKVITAFIEGLK [I72]
[1]
  Bond lifetime versus force: decreases monotonically with increasing force
  Bond type under force: slip-only bonds
  Force at maximum ratio of bond lifetime of Hb to that of the peptide: 10-15 pN
3.L2 TCR T-cell response
  Classification of Ligand: Antagonist

## GKKVITAFNEGLK [Hb]
[2]; calculated as AcKa × koff
  Effective 2D on-rate, Ackon, with CD4 blocking: 3.16 ± 0.42 × 10^−4 μm^4s^−1
[2]; zero force
  2D off-rate, koff (adhesion frequency assay)**, with CD4 blocking: 1.89 ± 0.31 s⁻¹
3.L2 TCR on T cells
  2D off-rate, koff (thermal fluctuation assay)*, with CD4 blocking: 1.41 ± 0.17 s⁻¹
[1]
  Bond type under force: catch-slip bonds
3.L2 TCR T-cell response
  Classification of Ligand: Agonist

## GKKVITAFTEGLK [T72]
[1]
  Bond type under force: catch-slip bonds
3.L2 TCR T-cell response
  Classification of Ligand: Weak agonist

## moth cytochrome c (MCC) peptide 88-103 bound to I-E^k (peptide-MHC)
[3]
  adhesion frequency: < 5%
